From PubChem
Hits are enriched below; roughly 1.4% of the tested compounds scored in any of these assays.
ARFGAP1 inhibitor: inhibitors of rat ARFGAP1 GAP activity, primary screen, biochemical, fluorescence polarization, GDP tracer. Arfgap1-stimulated ARF1 GTP hydrolysis, GDP FP detection. 0.26% of 360,000 active. AID 651572, 2012. inhibition, % at 16.5 µM. ADP-ribosylation factor GTPase-activating protein 1 (Rattus norvegicus), Q62848;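 active = inhibition above a per-plate limit, mean inhibition of low control wells plus 3 SD, cut at about 25% in these data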
Target sequence (Q62848 1-136 limits assumed): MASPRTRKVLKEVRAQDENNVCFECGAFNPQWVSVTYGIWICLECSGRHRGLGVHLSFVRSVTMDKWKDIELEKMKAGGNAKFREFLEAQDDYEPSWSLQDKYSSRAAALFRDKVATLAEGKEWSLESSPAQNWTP
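Repeats: one replicate per compound; assay system: rat Arfgap1 catalytic domain, aa 1-136; times: enzyme reaction 120 min at 25 °C after 20 min preincubation; detection: FP of antibody-bound GDP Alexa 633 tracer, ex 620/em 688 nm; benchmarks: high control wells lacking Arfgap1, low control full reaction with DMSO; reagent: human ARF1(Δ1-17)-GTP substrate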
MsrA act: bovine MsrA enzyme activators, primary screen, biochemical, absorbance, HTS; Methionine sulfoxide reductase A (Bos taurus); purified bovine MsrA, absorbance read-out; activation, % at 10.6 µM; 0.3% of 360,000 active; in the data active = activation above about 7.5%
ASAP1 GAP inh: inhibitors of human ASAP1 ArfGAP activity, primary screen, biochemical, fluorescence polarization; Arf-GAP with SH3 domain, ANK repeat and PH domain-containing protein 1 (Homo sapiens), …; ASAP1-stimulated ARF1 GTP hydrolysis, GDP FP detection; inhibition, % at 16.5 µM; 0.19% of 360,000 active; AID 624377, 2012; in the data active = inhibition above about 25%
MsrA inhibitor: bovine MsrA enzyme inhibitors, primary screen, biochemical, absorbance, HTS; Methionine sulfoxide reductase A (Bos taurus); purified bovine MsrA, absorbance read-out; inhibition, % at 15.5 µM; 0.75% of 360,000 active; AID 651718, 2012
MsrA conf: bovine MsrA inhibitors, retest, confirmation, biochemical, absorbance, HTS. shares compounds with MsrA inhibitor. purified bovine MsrA, absorbance read-out. inhibition, % at 15.5 µM. 41% of 2,300 active;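 note: coupled to thioredoxin reductase with NADPH and selenocystamine and DMSO as substrate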
Large screens that a line does not name were inactive (follow-up assays come after a bar, where shown). Cut-off read from the data, not from the text of the source, unless noted: active = inhibition above about 4.5%; inactive = the rest.

Cc1nnc(N/N=C\c2ccc(-c3cccc(C(=O)O)c3)o2)n1N	MsrA inhibitor 5.0 | MsrA conf 6.0
Oc1c(C=Nc2cccc3cccnc23)sc2ccccc12	none (no result: MsrA act)
CCN(CC)c1ccc(/C=N/n2c(C)cc(C)cc2=O)cc1	MsrA inhibitor 5.1 | MsrA conf inactive
CCOc1ccccc1N(CC)C(=O)c1cc2c(s1)-c1ccccc1S(=O)(=O)C2	none
CCN(CC)c1ccc(/C=N/NS(=O)(=O)c2cccc([N+](=O)[O-])c2)cc1	MsrA inhibitor 5.4 | MsrA conf inactive
COc1nccnc1NS(=O)(=O)c1ccc(N/C=C2\CCCCC2=O)cc1	MsrA inhibitor 5.3 | MsrA conf 4.6
Cc1ccsc1/C=N/NC(=O)c1ccccn1	MsrA inhibitor 5.7 | MsrA conf inactive
CC(=O)c1ccccc1OCCCCN1CCCCC1	none
O=C(O)CCSc1ccc([N+](=O)[O-])cc1[N+](=O)[O-]	MsrA inhibitor 5.4 | MsrA conf inactive
Cc1ccc(C(=O)NC(=S)NCCCN2CCOCC2)cc1	none
O=C(CCC1CCCCC1)Nc1nncs1	none
Nc1nonc1-c1nc2ccccc2n1CC(=O)O	none
Cc1ccc(S(=O)(=O)Nc2ccc(Br)cc2C(NCC(=O)O)c2ccccc2)cc1 (configuration not stated)	none
CCC(=O)Nc1ccc(C(=O)N/N=C/c2c(C)[nH]c3ccccc23)cc1	MsrA inhibitor 6.5 | MsrA conf 4.9
CC(C)(C)Nc1nc(SCC(=O)Nc2ccccc2)nc(N2CCOCC2)n1	none
COc1cc(/C=N/Nc2nc(=O)[nH]nc2C)ccc1O	MsrA inhibitor 4.7 | MsrA conf 5.4
Cc1nnc(N/N=C/c2ccc(-c3ccc(Br)cc3)o2)n1N	none
Cc1c(C(=O)O)cccc1-c1ccc(C=O)o1	MsrA inhibitor 5.0 | MsrA conf inactive
COc1ccc(/C=C/C(=O)Nc2cc(=O)n(C)c(=O)n2C)cc1	MsrA inhibitor 5.0 | MsrA conf inactive
CCN(CC)c1ccc(-c2nnc(SCC(=O)N(CCOC)c3c(N)n(CC(C)C)c(=O)[nH]c3=O)o2)cc1	MsrA inhibitor 5.3 | MsrA conf inactive
CC(C)c1cccc(OCC(=O)Nc2ccc(S(=O)(=O)Nc3ccccn3)cc2)c1	none
COc1ccccc1OCCC(=O)Nc1cccc(S(=O)(=O)N2CCOCC2)c1	none
Cc1ccc(NC(=O)CCn2c(=S)oc3ccccc32)cc1F	none
Cc1[nH]n(-c2ccccc2)c(=O)c1C=Nc1ccc(S(=O)(=O)Nc2nccs2)cc1	MsrA inhibitor 5.7 | MsrA conf inactive
Cc1cc2nc(-c3ccc(SCc4ccc(C(=O)O)cc4)nc3)[nH]c2cc1C	MsrA inhibitor 5.5 | MsrA conf inactive
CC(C)(C)C(=O)Nc1ccc(F)cc1[N+](=O)[O-]	MsrA inhibitor 6.3 | MsrA conf 7.5
COCCNC(=S)N(CCCO)Cc1cc2cc3c(cc2[nH]c1=O)OCCO3	none
COc1cc(/C=C/C(=O)OC(C)C(=O)Nc2c(C)n(C)n(-c3ccccc3)c2=O)ccc1O (configuration not stated)	MsrA inhibitor 5.9 | MsrA conf inactive
CCN(CC)c1ccc(C=Nc2cccnc2Cl)c(O)c1	MsrA inhibitor 5.5 | MsrA conf 6.6
Cc1ccc(C(=O)NCCCN2CCN(CCCNC(=O)c3ccc(C)cc3)CC2)cc1	none
Cc1[nH]c2ccccc2c1/C=N/NC(=O)c1cc(-c2cccs2)[nH]n1	MsrA inhibitor 4.7 | MsrA conf inactive
C=CCn1c(-c2ccccc2OC)n[nH]c1=S	none
O=c1[nH]c(=S)[nH]c2c1C(c1ccc(Cl)cc1)OC(C1CCCCC1)C2 (configuration not stated)	none
COCCn1cnc2c(c1=O)c1nc3ccccc3nc1n2/N=C/c1ccco1	none
COc1ccc(/C([O-])=C(/C(=S)Nc2ccc(C)c(C)c2)n2c[n+](C)c3ccccc32)cc1OC	MsrA inhibitor 4.8 | MsrA conf inactive
COc1ccc(N2CCN(S(=O)(=O)c3cccc4nsnc34)CC2)cc1	none
Cc1cc(N2CCOCC2)ccc1/C=C1\NC(=O)N(CC(=O)Nc2ccccc2C)C1=O	none
